Converted amounts (≈) assume the structure as drawn.
Legend:
[1] = Octanol-buffer partition coefficient, log P of the compound at pH 7.4 by HPLC; assay type: physicochemical
Procedure, shortened: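 Partition coefficient determined by HPLC in an octanol–buffer system at pH 7.4, 25 °C.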

Mus musculus [2] = test: Hypolipidemic activity in Swiss albino mouse assessed as decrease in plasma total cholesterol level at 50 mg/kg, po administered daily for 8 days measured on day 9 by spectrophotometry relative to control; assay type: functional; set-up: scale not given: the % may be the effect or the level left
Procedure, shortened: (§1)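 Male Swiss albino mice (moderately hypertriglyceridemic model) dosed by oral gavage at 50 mg/kg body weight once daily for 8 days; plasma triglyceride and total cholesterol measured. Percent change calculated relative to vehicle-treated control group; mean ± SE, n = 10 mice per group.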

Mus musculus [3] = test: Hypolipidemic activity in Swiss albino mouse assessed as decrease in plasma triglyceride level at 50 mg/kg, po administered daily for 8 days measured on day 9 by spectrophotometry relative to control; assay type: functional; set-up: scale not given: the % may be the effect or the level left; procedure, shortened: as §1
[4] = Aqueous solubility of the compound in 0.1 M boric acid buffer at pH 9.0 after 4 hrs by HPLC method; assay type: physicochemical
[5] = Aqueous solubility of the compound in 0.1 M phosphate buffer at pH 5.2 after 4 hrs by HPLC method; assay type: physicochemical
Mus musculus [6] = test: Hypolipidemic activity in Swiss albino mouse assessed as change in plasma total cholesterol level at 50 mg/kg, po administered daily for 8 days measured on day 9 by spectrophotometry relative to control; assay type: functional; procedure, shortened: as §1
[7] = Aqueous solubility of the compound in 0.2 M phosphate buffer at pH 7.4 after 4 hrs by HPLC method; assay type: physicochemical
[8] = Aqueous solubility of the compound in 0.2 M hydrochloric acid buffer at pH 1.0 after 4 hrs by HPLC method; assay type: physicochemical
[9] = Aqueous solubility of the compound in 0.1 M citric acid buffer at pH 3.0 after 4 hrs by HPLC method; assay type: physicochemical; conditions: pH 3, 4 h

logD [1]	solubility at 4 h [4] [ng/mL]	solubility at 4 h [5] [ng/mL]	solubility at 4 h [7] [ng/mL]	solubility ([8]; buffer, pH 1, 4 h) [ng/mL]	solubility [9] [ng/mL]	solubility at 4 h ([8]; 0.2 M hydrochloric acid buffer, pH 1) [ng/mL]	Compound	Activity (Mus musculus [2]) [%]	Activity (Mus musculus [3]) [%]	Activity (Mus musculus [6]) [%]
4.78	–	–	–	–	–	–	CC(C)OC(=O)C(C)(C)Oc1ccc(C(=O)c2ccc(Cl)cc2)cc1 [FENOFIBRATE]	5.5	48.6	–
4.65	3 (≈ 7.41 nM)	3 (≈ 7.41 nM)	2 (≈ 4.94 nM)	–	–	–	CC(=O)OC(C)OC(=O)C(C)(C)Oc1ccc(C(=O)c2ccc(Cl)cc2)cc1 (centres undefined)	–	33.1	-3.5
5.43	22 (≈ 49 nM)	1 (≈ 2.23 nM)	1 (≈ 2.23 nM)	–	–	–	CC(C)OC(=O)OC(C)OC(=O)C(C)(C)Oc1ccc(C(=O)c2ccc(Cl)cc2)cc1 (centres undefined)	7.7	47	–
3.5	4800 (≈ 11100 nM)	38000 (≈ 88000 nM)	1920 (≈ 4450 nM)	5 (≈ 11.6 nM)	15 (≈ 34.7 nM)	–	CC(C)(Oc1ccc(C(=O)c2ccc(Cl)cc2)cc1)C(=O)OCCN1CCOCC1	2.4	27.6	–
4.91	6 (≈ 13.8 nM)	2 (≈ 4.6 nM)	2 (≈ 4.6 nM)	–	2 (≈ 4.6 nM)	–	CC(C)OC(=O)OCOC(=O)C(C)(C)Oc1ccc(C(=O)c2ccc(Cl)cc2)cc1	7.2	33.1	–
4.7	1 (≈ 2.31 nM)	1 (≈ 2.31 nM)	2 (≈ 4.62 nM)	–	–	–	CC(C)(C)C(=O)OCOC(=O)C(C)(C)Oc1ccc(C(=O)c2ccc(Cl)cc2)cc1	9	45	–
4.35	4 (≈ 9.28 nM)	3 (≈ 6.96 nM)	2 (≈ 4.64 nM)	–	2 (≈ 4.64 nM)	230 (≈ 534 nM)	Cc1oc(=O)oc1COC(=O)C(C)(C)Oc1ccc(C(=O)c2ccc(Cl)cc2)cc1	11.2	27.2	–

From ChEMBL document CHEMBL1817557, “Synthesis and biological evaluation of orally active hypolipidemic agents” (J Med Chem, 2011)
